≈ marks a conversion by molar mass, not a printed value. Calls of active or inactive are those of the source. No cut-off for these calls is given here.
Legend:
Staphylococcus aureus [1] = assay: Ratio of MBC to MIC for methicillin-resistant Staphylococcus aureus USA300; assay type: functional
Procedure, shortened: (§1)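 MBC/MIC ratio. […] MBC by plating no-growth wells onto tryptic soy agar at 37 °C for at least 18 h; taken as the concentration giving 99.9% growth inhibition.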

Staphylococcus aureus [2] = assay: Ratio of MBC to MIC for vancomycin-resistant Staphylococcus aureus VRS11a; assay type: functional; procedure, shortened: as §1
Staphylococcus aureus [3] = assay: Antibacterial activity against vancomycin-resistant Staphylococcus aureus VRS11a after 20 hrs by broth microdilution assay; assay type: functional
Procedure, shortened: (§2)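 Broth microdilution per CLSI in cation-adjusted Mueller Hinton broth. Compounds serially diluted, in triplicate. Incubation at 37 °C for at least 20 hours. MIC taken as the lowest concentration with no visible bacterial growth.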

Mus musculus [4] = assay: Induction of inflammation in Balb/c mouse infected with methicillin-resistant Staphylococcus aureus USA300 assessed as redness around wounded skin area at 2% administered topically twice daily for 5 consecutive days measured 12 hrs post last dose relative to control; assay type: organism-based; settings: in vivo, topical_or_ocular
Procedure, shortened: (§3)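 Female Balb/c mice, 8 weeks old, n=5 per group. Intradermal injection of 40 μL of 1.32×10^9 CFU/mL USA300; a wound formed by ~66 h. Treated topically with a 2% suspension in petroleum jelly twice daily for 5 days; the vehicle group served as control. Wounds excised 12 h after the last dose, homogenized in PBS and plated on mannitol salt agar; sites also observed for redness and swelling.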

Staphylococcus aureus [5] = assay: Potency index, ratio of vancomycin MIC to compound MIC for antibacterial activity against vancomycin-resistant Staphylococcus aureus VRS10; assay type: functional
Staphylococcus aureus [6] = assay: Bactericidal activity against methicillin resistant vancomycin-resistant Staphylococcus aureus VRS10 up to 18 hrs by broth microdilution assay; assay type: functional; settings: VRS10, 18 h, read-out: MBC99.9
Staphylococcus aureus [7] = assay: Bactericidal activity against methicillin-resistant Staphylococcus aureus USA300 at 4 times MIC after 24 hrs by time kill assay; assay type: functional, organism-based
Staphylococcus aureus [8] = assay: Ratio of MBC to MIC for methicillin-resistant Staphylococcus aureus NRS123 (USA400); assay type: functional; procedure, shortened: as §1
Mus musculus [9] = assay: Induction of inflammation in Balb/c mouse infected with methicillin-resistant Staphylococcus aureus USA300 assessed as swelling around wounded skin area at 2% administered topically twice daily for 5 consecutive days measured 12 hrs post last dose; assay type: organism-based; settings: in vivo, topical_or_ocular; procedure, shortened: as §3
Staphylococcus aureus [10] = assay: Bactericidal activity against methicillin resistant Staphylococcus aureus NRS123 (USA400) up to 18 hrs by broth microdilution assay; assay type: functional; settings: read-out: MBC99.9
Staphylococcus aureus [11] = assay: Bactericidal activity against methicillin-resistant Staphylococcus aureus NRS119 up to 18 hrs by broth microdilution assay; assay type: functional; settings: NRS119, 18 h, read-out: MBC99.9
Staphylococcus aureus [12] = assay: Bactericidal activity against methicillin-resistant Staphylococcus aureus NRS123 (USA400) at 4 times MIC after 24 hrs by time kill assay; assay type: functional, organism-based
[13] = Selectivity index, ratio of toxic concentration for human HRT18 cells to MIC for methicillin-resistant Staphylococcus aureus; assay type: toxicity; settings: read-out: Selectivity Index
Staphylococcus aureus [14] = assay: Antibacterial activity against vancomycin-resistant Staphylococcus aureus VRS10 after 20 hrs by broth microdilution assay; assay type: functional; settings: VRS10, 20 h; procedure, shortened: as §2
Staphylococcus aureus [15] = assay: Ratio of MBC to MIC for vancomycin-resistant Staphylococcus aureus VRS12; assay type: functional; procedure, shortened: as §1
Staphylococcus aureus [16] = assay: Bactericidal activity against methicillin resistant vancomycin-resistant Staphylococcus aureus VRS12 up to 18 hrs by broth microdilution assay; assay type: functional; settings: VRS12, 18 h, read-out: MBC99.9
Procedure, shortened: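 MBC set up from the MIC plates. Aliquots from wells with no growth spotted onto tryptic soy agar and incubated at 37 °C for at least 18 hours. MBC taken as the lowest concentration giving 99.9% inhibition of bacterial growth.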

Staphylococcus aureus [17] = assay: Ratio of MBC to MIC for vancomycin-resistant Staphylococcus aureus VRS10; assay type: functional; procedure, shortened: as §1
Staphylococcus aureus [18] = assay: Antibacterial activity against methicillin-resistant Staphylococcus aureus NRS123 (USA400) infected in mouse J774 cells at 16 ug/ml after 24 hrs; assay type: functional, organism-based
Procedure, shortened: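 J774 macrophages grown in DMEM with 10% FBS at 37 °C, 5% CO2. Infected with USA400 at MOI ~100:1 for 1 h, then washed with gentamicin 50 μg/mL. Treated in triplicate wells for 24 h, washed with gentamicin again and lysed with 0.1% Triton X-100. Lysate plated on tryptic soy agar for 18–22 h; CFU/mL counted.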

Staphylococcus aureus [19] = assay: Bactericidal activity against methicillin resistant vancomycin-resistant Staphylococcus aureus VRS11a up to 18 hrs by broth microdilution assay; assay type: functional; settings: read-out: MBC99.9
HRT-18 cell line = assay: Cytotoxicity against human HRT18 cells assessed as reduction in cell viability up to 32 ug/ml after 2 hrs by MTS assay; assay type: cell-based; settings: hrt-18, 2 h
Staphylococcus aureus [20] = assay: Antibacterial activity against methicillin-resistant Staphylococcus aureus NRS123 (USA400) after 20 hrs by broth microdilution assay; assay type: functional; procedure, shortened: as §2
Staphylococcus aureus [21] = assay: Antibacterial activity against methicillin-resistant Staphylococcus aureus NRS119 after 20 hrs by broth microdilution assay; assay type: functional; settings: NRS119, 20 h; procedure, shortened: as §2
Staphylococcus aureus [22] = assay: Bactericidal activity against methicillin-resistant Staphylococcus aureus USA300 up to 18 hrs by broth microdilution assay; assay type: functional; settings: USA300, 18 h, read-out: MBC99.9
Staphylococcus aureus [23] = assay: Potency index, ratio of vancomycin MIC to compound MIC for antibacterial activity against vancomycin-resistant Staphylococcus aureus VRS11a; assay type: functional
J774 = assay: Cytotoxicity against mouse J774 cells assessed as reduction in cell viability up to 16 ug/ml after 24 hrs by MTS assay; assay type: cell-based; settings: j774, 24 h
Procedure, shortened: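 J774 murine macrophages were grown in DMEM with 10% FBS at 37 °C, 5% CO2. Compounds were tested at 8, 16 and 32 μg/mL in triplicate for 24 h, with a DMSO-matched control. MTS was added for 4 h and absorbance read at 490 nm. Viability is given as % of DMSO control (mean ± SD); Student t-test with Holm-Sidak test.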

Staphylococcus aureus [24] = assay: Antibacterial activity against methicillin-resistant Staphylococcus aureus USA300 infected in Caenorhabditis elegans AU37 assessed as reduction in bacterial burden at 20 ug/ml after 18 hrs relative to control; assay type: functional; design: scale not given: the % may be the effect or the level left
Procedure, shortened: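 L4-stage C. elegans AU37 infected on USA300 lawns for 6 h and washed with M9 buffer. 25–30 worms per well exposed to 20 μg/mL for 18 h, in triplicate. Worms then lysed and plated on TSA with 5 μg/mL nalidixic acid for 17 h at 37 °C. CFU per worm expressed as % reduction versus PBS.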

Staphylococcus aureus [25] = assay: Ratio of MBC to MIC for methicillin-resistant Staphylococcus aureus NRS119; assay type: functional; procedure, shortened: as §1
Staphylococcus aureus [26] = assay: Potency index, ratio of vancomycin MIC to compound MIC for antibacterial activity against vancomycin-resistant Staphylococcus aureus VRS12; assay type: functional
Staphylococcus aureus [27] = assay: Antibacterial activity against methicillin-resistant Staphylococcus aureus USA300 in Balb/c mouse skin infection model assessed as reduction in bacterial burden in wounded skin area at 2% administered topically twice daily for 5 consecutive days measured 12 hrs post last dose relative to control; assay type: functional; design: scale not given: the % may be the effect or the level left; procedure, shortened: as §3
Staphylococcus aureus [28] = assay: Antibacterial activity against methicillin-resistant Staphylococcus aureus NRS107 after 20 hrs by broth microdilution assay; assay type: functional; settings: NRS107, 20 h; procedure, shortened: as §2
Mus musculus [29] = assay: Toxicity in wounded skin area of Balb/c mouse infected with methicillin-resistant Staphylococcus aureus USA300 at 2% administered topically twice daily for 5 consecutive days measured 12 hrs post last dose; assay type: organism-based; settings: in vivo, topical_or_ocular; procedure, shortened: as §3
Staphylococcus aureus [30] = assay: Antibacterial activity against vancomycin-resistant Staphylococcus aureus VRS12 after 20 hrs by broth microdilution assay; assay type: functional; settings: VRS12, 20 h; procedure, shortened: as §2
Staphylococcus aureus [31] = assay: Ratio of MBC to MIC for methicillin-resistant Staphylococcus aureus NRS107; assay type: functional; procedure, shortened: as §1
Staphylococcus aureus [32] = assay: Bactericidal activity against methicillin-resistant Staphylococcus aureus NRS107 up to 18 hrs by broth microdilution assay; assay type: functional; settings: NRS107, 18 h, read-out: MBC99.9
Staphylococcus aureus [33] = assay: Antibacterial activity against methicillin-resistant Staphylococcus aureus USA300 after 20 hrs by broth microdilution assay; assay type: functional; settings: USA300, 20 h; procedure, shortened: as §2
[34] = Induction of proton motive force collapse in Escherichia coli inverted membrane vesicle in presence of succinate/O2-driven PMF generation system by ACMA-based fluorescence assay; assay type: functional, cell membranes
Procedure, shortened: (§4)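 E. coli inverted membrane vesicles had proton motive force generated either by ATP or by succinate/O2. PMF collapse was followed as a dose response to give EC50, with CCCP as the reference uncoupler.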

[35] = Induction of proton motive force collapse in Escherichia coli inverted membrane vesicle in presence of ATP-driven PMF generation system by ACMA-based fluorescence assay; assay type: functional, cell membranes; procedure, shortened: as §4

In the case of `CCCCCC#Cc1ccc(-c2nc(C)c(/C(C)=N/NC(=N)N)s2)cc1`, the Ratio (Staphylococcus aureus [1]) is reported as “<=3”, the Ratio (Staphylococcus aureus [2]) is reported as “<=3” and the MIC (Staphylococcus aureus [3]) is reported as 1 µg/mL (≈ 2.72 µM). For the same compound, the Activity (Mus musculus [4]) was “Non-Toxic”, the Ratio (Staphylococcus aureus [5]) was >100 and the MBC (Staphylococcus aureus [6]) was 2 µg/mL (≈ 5.44 µM). The Activity (Staphylococcus aureus [7]) was “Active”, the Ratio (Staphylococcus aureus [8]) was “<=3” and the Activity (Mus musculus [9]) was “Non-Toxic”. The MBC (Staphylococcus aureus [10]) was 2 µg/mL (≈ 5.44 µM), the MBC (Staphylococcus aureus [11]) was 2 µg/mL (≈ 5.44 µM) and the Activity (Staphylococcus aureus [12]) was “Active”. For the same compound, the selectivity ratio [13] was 7 to 31, the MIC (Staphylococcus aureus [14]) was 2 µg/mL (≈ 5.44 µM) and the Ratio (Staphylococcus aureus [15]) was “<=3”. The MBC (Staphylococcus aureus [16]) was 2 µg/mL (≈ 5.44 µM), the Ratio (Staphylococcus aureus [17]) was “<=3” and the Activity (Staphylococcus aureus [18]) was “Active”. For the same compound, the MBC (Staphylococcus aureus [19]) was 2 µg/mL (≈ 5.44 µM), the Activity (HRT-18 cell line) was “Non-Toxic” and the MIC (Staphylococcus aureus [20]) was 2 µg/mL (≈ 5.44 µM). For the same compound, the MIC (Staphylococcus aureus [21]) was 2 µg/mL (≈ 5.44 µM), the MBC (Staphylococcus aureus [22]) was 4 µg/mL (≈ 10.9 µM) and the Ratio (Staphylococcus aureus [23]) was >100. The Activity (J774) was “Non-Toxic”, the Activity (Staphylococcus aureus [24]) was 90% and the Ratio (Staphylococcus aureus [25]) was “<=3”. It also gave a Ratio (Staphylococcus aureus [26]) of 8, an Activity (Staphylococcus aureus [27]) of 71% and an MIC (Staphylococcus aureus [28]) of 2 µg/mL (≈ 5.44 µM). For the same compound, the Activity (Mus musculus [29]) was “Non-Toxic”, the MIC (Staphylococcus aureus [30]) was 2 µg/mL (≈ 5.44 µM) and the Ratio (Staphylococcus aureus [31]) was “<=3”.

With `CCCC#Cc1ccc(-c2nc(C)c(/C(C)=N/NC(=N)N)s2)cc1` the Ratio (Staphylococcus aureus [1]; read-out: Ratio) was 8, the Ratio (Staphylococcus aureus [2]) was “<=3” and the MIC (Staphylococcus aureus [3]) was ≤ 0.5 µg/mL. For the same compound, the Ratio (Staphylococcus aureus [5]) was >100, the MBC (Staphylococcus aureus [6]) was 2 µg/mL (≈ 5.89 µM) and the Activity (Staphylococcus aureus [7]) was “Active”. For the same compound, the MBC (Staphylococcus aureus [32]) was 1 µg/mL (≈ 2.95 µM), the MBC (Staphylococcus aureus [11]) was 1 µg/mL (≈ 2.95 µM) and the Activity (Staphylococcus aureus [12]) was “Active”. The selectivity ratio [13] was 7 to 31, the MIC (Staphylococcus aureus [14]) was 1 µg/mL (≈ 2.95 µM) and the Ratio (Staphylococcus aureus [15]) was “<=3”. For the same compound, the MBC (Staphylococcus aureus [16]) was 1 µg/mL (≈ 2.95 µM), the Ratio (Staphylococcus aureus [17]) was “<=3” and the Activity (Staphylococcus aureus [18]) was “Active”. The Activity (HRT-18 cell line) was “Non-Toxic”, the MIC (Staphylococcus aureus [21]) was 1 µg/mL (≈ 2.95 µM) and the MIC (Staphylococcus aureus [33]) was 1 µg/mL (≈ 2.95 µM). The MBC (Staphylococcus aureus [22]) was 8 µg/mL (≈ 23.6 µM), the Ratio (Staphylococcus aureus [23]) was >100 and the Activity (J774) was “Non-Toxic”. For the same compound, the Ratio (Staphylococcus aureus [25]) was “<=3”, the Ratio (Staphylococcus aureus [26]) was 16 and the MIC (Staphylococcus aureus [28]) was 1 µg/mL (≈ 2.95 µM). The MIC (Staphylococcus aureus [30]) was 1 µg/mL (≈ 2.95 µM) and the Ratio (Staphylococcus aureus [31]) was “<=3”.

For `N#CC(C#N)=NNc1cccc(Cl)c1` [CARBONYL CYANIDE M-CHLOROPHENYLHYDRAZONE], the EC50 [34] was 210 nM and the EC50 [35] was 470 nM.
